Assay results gathered from unrelated publications.
Each line is one published result; the experiments were not run side by side.
Read-out: cell growth or viability

Structure (SMILES)	cell line	technique	time	IC50 [µM]
CCOc1ccc(C=Nn2c(-c3ccccc3)nc3ccc(Cl)cc3c2=O)cc1O	LLC-PK1	MTT	72 h	342
O=C(CCSSc1ccccc1/C=N/NC(=O)c1ccccc1)OC[C@H]1OC(O)[C@H](O)[C@@H](O)[C@@H]1O (some centres unmarked)	A2780	MTT		23
O=c1c2cc(Cl)ccc2nc(-c2ccccc2)n1N=Cc1ccc(F)cc1	LLC-PK1	MTT	72 h	86.7
COc1cccc(-c2cc(NCc3ccc4c(c3)OCO4)nc(N)n2)c1	A2780		72 h	0.0901
NS(=O)(=O)c1ccc(-n2nc(C(=O)NN=Cc3ccc(O)cc3)cc2-c2ccccc2)cc1	HT-29	fluorescence	48 h	19.7
O=c1c2cc(Cl)ccc2nc(-c2ccccc2)n1N=Cc1cccc([N+](=O)[O-])c1	LLC-PK1	MTT	72 h	149
CC(C)(C)c1cnc(CSc2cnc(NC(=O)C3CCN(C(=O)CCCCCCCN4Cc5cc6c(cc5C4)C(=O)N(C4CCC(=O)NC4=O)C6=O)CC3)s2)o1 (centres unmarked)	SK-UT-1	MTT		0.106
NS(=O)(=O)c1ccc(-n2nc(C(=O)NN=Cc3cccnc3)cc2-c2ccccc2)cc1	HT-29	fluorescence	48 h	32.3
O=C(NO)c1ccc(N2CCN(Cc3cnc4ccccc4c3)CC2)cc1	LLC-PK1		48 h	> 69.1
CC(=O)O[C@H]1C(=O)[C@@]2(C)[C@H]([C@H](OC(=O)c3ccccc3)[C@]3(O)C[C@H](OC(=O)[C@H](O)[C@@H](NC(=O)c4ccccc4)c4ccccc4)C(C)=C1C3(C)C)[C@]1(OC(C)=O)CO[C@@H]1C[C@@H]2O	LLC-PK1	MTT	72 h	1.31
Nc1cccc2c1C(=O)N(C1CCC(=O)NC1=O)C2=O (centres unmarked)	SU-DHL-4	CCK-8	7 days	> 20
CC(=O)OC[C@H]1O[C@@H]([S-])[C@H](OC(C)=O)[C@@H](OC(C)=O)[C@@H]1OC(C)=O.CCP(CC)CC.[Au+]	IMR-90	MTT	48 h	5.27
NS(=O)(=O)c1ccc(-n2nc(C(=O)NN=Cc3ccccc3O)cc2-c2ccccc2)cc1	HT-29	fluorescence	48 h	20
O=C(NO)c1ccc(N2CCN(Cc3c[nH]c4ccccc34)CC2)cc1	LLC-PK1		48 h	13.3
CN1CCC(NC2CCc3[nH]c4c(C(N)=O)ccc(-c5ccccc5Cl)c4c3C2)CC1 (centres unmarked)	SU-DHL-4		96 h	0.0223
O=c1c2cc(Cl)ccc2nc(-c2ccccc2)n1N=Cc1ccccc1O	LLC-PK1	MTT	72 h	75.7
NS(=O)(=O)c1ccc(-n2nc(-c3nnc(CCl)o3)cc2-c2ccccc2)cc1	HT-29	fluorescence	48 h	29.5
CCOc1ccc(C=Nn2c(-c3ccccc3)nc3ccc(Cl)cc3c2=O)cc1	LLC-PK1	MTT	72 h	136
NS(=O)(=O)c1ccc(-n2nc(-c3nnc(S)o3)cc2-c2ccccc2)cc1	HT-29	fluorescence	48 h	39.4
COc1cccc2c1C(=O)c1c(O)c3c(c(O)c1C2=O)C[C@@](O)(C(=O)CO)C[C@@H]3O[C@H]1C[C@H](N)[C@H](O)[C@H](C)O1	LLC-PK1		48 h	2.34
